As usually defined, the inhibition is how much of the control response was suppressed. As a reminder, the IC50 is the concentration that gives 50% inhibition.

These results are taken from ChEMBL document CHEMBL2216753, “Novel 1,4-benzoxazine and 1,4-benzodioxine inhibitors of angiogenesis” (Eur J Med Chem, 2012).

The nature of data set [1]: Cytotoxicity against human HMEC1 cells at 100 uM after 3 days by coulter counter method. It is filed as cell-based. Particulars: hmec-1, 72 h. The gist of the method: (§1)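 Cells seeded at 10,000 cells per cm2; after 16 h, fresh medium with test compound added. Cells trypsinized and counted with a Coulter counter on day 4 (BAEC, HeLa, MCF-7) or day 7 (HMEC-1). Cytotoxicity (cell death) was judged after 3 days in culture. HMEC-1 grown in EGM-2 with supplements and growth factors.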

Data set [2] can be described thus: Cytotoxicity against bovine BAEC cells at 100 uM after 3 days by coulter counter method. The settings on record: cattle, 72 h. It is filed as cell-based, Bos taurus. The gist of the method: as §1
For data set [3], the system named is HeLa. The experiment in a line: Cytotoxicity against human HeLa cells at 100 uM after 3 days by coulter counter method. It is filed as cell-based. The settings on record: 72 h. An outline of the steps: as §1
The test system of data set [4] is MCF7. The experiment in a line: Cytotoxicity against human MCF7 cells at 100 uM after 3 days by coulter counter method. It is filed as cell-based. The settings on record: mcf7, 72 h. An outline of the steps: as §1
The nature of data set [5]: Cytotoxicity against human HMEC1 cells at 30 uM after 3 days by coulter counter method. It is filed as cell-based. Particulars: hmec-1, 72 h. An outline of the steps:
as §1

Data set [6] is described as follows: Cytotoxicity against bovine BAEC cells at 30 uM after 3 days by coulter counter method. Particulars: cattle, 72 h. It is filed as cell-based, Bos taurus. The gist of the method: as §1
For data set [7], the system named is HeLa. The experiment in a line: Cytotoxicity against human HeLa cells at 30 uM after 3 days by coulter counter method. It is filed as cell-based. The settings on record: 72 h. The gist of the method: as §1
For data set [8], the system named is MCF7. The experiment in a line: Cytotoxicity against human MCF7 cells at 30 uM after 3 days by coulter counter method. The settings on record: mcf7, 72 h. It is filed as cell-based. The gist of the method:
as §1

Data set [9] has as its system MAEC. The data set can be described thus: Antimigratory activity against mouse MAEC cell migration after 5 hrs by wound closure assay. It is filed as functional, cell-based. The gist of the method:
(§2)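 Confluent MAEC monolayers wounded with a 1.0-mm wide micropipette tip, then incubated in fresh medium with test compound. Wounds photographed after 5 h and width calculated from digital images. Mean ± SD of 2–4 independent experiments; Student t test, p < 0.05 significant.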

Data set [10] relates to MAEC. The data set can be described thus: Antimigratory activity against mouse MAEC cell migration at 30 uM after 5 hrs by wound closure assay. It is filed as functional. The gist of the method:
as §2

Data set [11] can be described thus: Antimigratory activity against mouse MAEC cell migration at 10 uM after 5 hrs by wound closure assay. It is filed as functional. The gist of the method: as §2
For data set [12], the system named is HMEC-1. The data set can be described thus: Antiangiogenic activity in human HMEC1 cells assessed as inhibition of tube formation at 10 uM after 4 to 6 hrs by matrigel assay. It is filed as functional, cell-based. The gist of the method:
(§3)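 HMEC-1 (60,000 cells) seeded on matrigel (10 mg/mL) after 30 min gelling at 37 °C, in DMEM containing test compound; after 4–6 h cells photographed and tubes scored 0 (none) to 3 (maximal, like untreated control). Mean ± SD of 2–4 independent experiments; Student t test, p < 0.05 significant.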

The species named for data set [13] is Gallus gallus. The experiment in a line: Antiangiogenic activity in chicken embryo chorioallantoic membrane model at 250 nmol/disc after 3 days. It is filed as functional, tissue-based.
The nature of data set [14]: Antiproliferative activity against human HMEC1 cells after 7 days by coulter counter method. It is filed as functional, cell-based. Particulars: HMEC-1, 168 h.
The subject of data set [15] is HeLa. The experiment in a line: Antiproliferative activity against human HeLa cells after 4 days by coulter counter method. It is filed as functional, cell-based. Particulars: 96 h.
Data set [16] in a line: Antiproliferative activity against bovine BAEC cells after 4 days by coulter counter method. It is filed as functional, cell-based. Particulars: Bos taurus, 96 h.
The subject of data set [17] is HMEC-1. The experiment in a line: Antiangiogenic activity in human HMEC1 cells assessed as inhibition of tube formation at 30 uM after 4 to 6 hrs by matrigel assay. It is filed as functional, cell-based. An outline of the steps:
as §3

For data set [18], the system named is MCF7. The experiment in a line: Antiproliferative activity against human MCF7 cells after 4 days by coulter counter method. Particulars: MCF7, 96 h. It is filed as functional, cell-based.
Data set [19] has as its system HMEC-1. The data set can be described thus: Antiangiogenic activity in human HMEC1 cells assessed as inhibition of tube formation after 4 to 6 hrs by matrigel assay. It is filed as functional, cell-based. The gist of the method: as §3

Molecules are shown by their SMILES. Calls of active or inactive are those of the source. The calls are words filed in the database; no cut-off is given here.

Regarding `CCOC(=O)CN(Cc1cc(F)cc(F)c1)c1ccc2c(c1)OC(C)(COc1ccc(C(=N)N)cc1)CN2C` (stereo not given), the Activity entry in [1], in data set [2], in data set [3], in data set [4], in data set [5] and in [6] was “Toxic” throughout. Moreover, the Activity entry in data set [7] and in [8] was “Toxic” in each case. In addition, the inhibition entry in data set [9] was “Dose-dependent effect”. Further, the inhibition entry in [10], in data set [13] and in data set [17] was “Active” in each case. In addition, the inhibition at 10 µM in [11] is 50%. Besides, the inhibition entry in [12] was “inactive”. Moreover, the IC50 in data set [14] was 1.8 µM; in [15], 4.9 µM; in [16] it was 4.1 µM; in data set [18], 3.5 µM.

Regarding `CCOC(=O)CN(Cc1ccc(F)c(F)c1)c1ccc2c(c1)OC(C)(COc1ccc(C(=N)N)cc1)CN2C` (stereo not given), the Activity result in [1], in data set [2], in [3], in data set [4], in data set [5] and in data set [6] was “Toxic” throughout. The Activity result in data set [7] and in data set [8] was “Toxic” in each case. In data set [9], the inhibition result was “Dose-dependent effect”. Also, the inhibition entry in [10], in data set [13] and in [17] was “Active” throughout. The compound also showed an inhibition at 10 µM in data set [11] of 50%. Moreover, in [12], the inhibition result is “inactive”. Further, the IC50 in [14] amounted to 2.5 µM; in [15] it was 4.1 µM; in [16], 4 µM; in data set [18], 4 µM.

In the case of `CCOC(=O)C(=O)N(Cc1ccc(F)c(F)c1)c1ccc2c(c1)N(C)CC(C)(COc1ccc(C(=N)N)cc1)O2` (stereo not given), the Activity entry in data set [1] is on record as “Toxic”; in [2], “Toxic”; in data set [3], “Toxic”; in data set [4] it was “Toxic”; in data set [5], “Non-toxic”; in data set [6], “Non-toxic”. Besides, the Activity entry in [7] and in data set [8] was “Non-toxic” in each case. Besides, the inhibition entry in [9] and in data set [19] was “Dose-dependent effect” throughout. Also, the inhibition entry in data set [10] and in data set [13] was “Active” each time. Further, in data set [11], the inhibition at 10 µM worked out at 50%. Further, the IC50 in data set [14] stood at 8.3 µM; in data set [15] it was 14 µM; in data set [16], 7.4 µM; in data set [18], 6.3 µM.

As to `CCOC(=O)C(=O)N(Cc1ccc(F)cc1)c1ccc2c(c1)OC(C)(COc1ccc(C(=N)N)cc1)CN2C` (stereo not given), the Activity entry is listed as “Toxic” in data set [1]; “Toxic” in data set [2]; “Toxic” in data set [3]; “Toxic” in data set [4]; “Non-toxic” in data set [5]; “Non-toxic” in [6]. In addition, the Activity result in [7] and in data set [8] was “Non-toxic” throughout. Moreover, the inhibition entry in [9] and in data set [19] was “Dose-dependent effect” each time. The inhibition entry in [10] and in data set [13] was “Active” throughout. In addition, the inhibition at 10 µM in data set [11] worked out at 50%. The IC50 in data set [14] turned out to be 7.6 µM; in data set [15], 14 µM; in data set [16], 6.9 µM; in [18], 6.3 µM.
